Assay results taken from publication PMC9664485 (European journal of medicinal chemistry, 2022).
Several values for one entry are separate records, joined by “and”; a condition that tells them apart may be missing. Equal entries are not always repeated.

How the values were obtained:
[1] = target: T1, recombinant human Wip1 (1–420) (Homo sapiens, UniProt O15297); assay: Wip1 phosphatase activity inhibition assay; assay type: biochemical; conditions: for Hill coefficient [n]: variable slope logistic fit of Wip1 inhibition curve
T1 sequence (O15297 1-420): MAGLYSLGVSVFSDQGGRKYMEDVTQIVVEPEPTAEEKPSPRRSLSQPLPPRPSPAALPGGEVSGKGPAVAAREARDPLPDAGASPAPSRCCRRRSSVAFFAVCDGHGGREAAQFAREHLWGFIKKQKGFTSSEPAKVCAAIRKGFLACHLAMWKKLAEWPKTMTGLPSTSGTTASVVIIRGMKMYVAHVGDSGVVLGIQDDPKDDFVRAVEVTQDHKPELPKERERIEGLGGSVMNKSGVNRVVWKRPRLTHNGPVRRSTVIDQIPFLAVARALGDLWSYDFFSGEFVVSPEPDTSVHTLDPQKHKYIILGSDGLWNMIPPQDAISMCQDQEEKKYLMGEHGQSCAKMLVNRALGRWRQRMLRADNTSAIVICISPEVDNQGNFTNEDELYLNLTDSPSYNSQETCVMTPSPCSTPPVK

[2] = target: T2, PPM1A (also called PP2Cα) (Homo sapiens, UniProt P35813); assay: PPM1A phosphatase specificity assay; assay type: biochemical; conditions: up to 100 μM; 8 nM PPM1A, 100 μM human p38α (175–185, 180pT) phosphopeptide
T2 sequence (P35813 1-382): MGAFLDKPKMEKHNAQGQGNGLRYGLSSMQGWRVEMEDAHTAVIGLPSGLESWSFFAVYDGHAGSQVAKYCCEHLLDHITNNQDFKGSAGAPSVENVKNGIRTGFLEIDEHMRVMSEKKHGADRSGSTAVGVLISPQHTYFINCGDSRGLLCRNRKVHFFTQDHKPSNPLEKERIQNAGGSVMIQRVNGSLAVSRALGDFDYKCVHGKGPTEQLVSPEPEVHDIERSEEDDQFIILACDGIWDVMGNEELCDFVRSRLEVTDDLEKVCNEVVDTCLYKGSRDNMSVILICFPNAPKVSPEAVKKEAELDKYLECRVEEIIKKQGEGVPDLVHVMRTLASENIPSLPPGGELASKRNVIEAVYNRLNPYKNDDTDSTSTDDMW
Method in brief: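 Test compound or DMSO is mixed with the phosphopeptide substrate before PPM1A is added. Buffer: 50 mM Tris·HCl pH 7.5, 0.1 mM EGTA, 1 mM DTT, 1 mM CHAPS, 0.1 mg/mL BSA, 30 mM MgCl2. Incubation runs 7 min at 30 °C. Biomol Green stops the reaction, then colour develops 20 min at room temperature. Released phosphate is read at 620 nm against a phosphate standard curve.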

## O=C(Nc1cccc(Cl)c1)c1cccc(CNc2ccc(C(=O)Nc3cccc(OP(=O)(O)O)c3)cc2CC2CCCCC2)c1 [Compound 40b, 3-(4-((3-((3-chlorophenyl)carbamoyl)benzyl)amino)-3-(cyclohexylmethyl)benzamido)phenyl dihydrogen phosphate]
[1]; compared with 22g
  fold improvement in Wip1 inhibition: 7 fold
[1]
  Hill coefficient [n]: 1.4 ± 0.1
[2]
  inhibitory activity against PPM1A: no inhibitory activity

## O=C(Nc1cccc(Cl)c1)c1cccc(C(=O)Nc2ccc(C(=O)Nc3cccc(OP(=O)(O)O)c3)cc2CC2CCCCC2)c1 [Compound 48a, 3-(4-(3-((3-chlorophenyl)carbamoyl)benzamido)-3-(cyclohexylmethyl)benzamido)phenyl dihydrogen phosphate]
[1]
  Hill coefficient [n]: 5 and 5.1 ± 0.3
[2]
  inhibitory activity against PPM1A: no inhibitory activity

## O=C(Nc1cccc(OP(=O)(O)O)c1)c1ccc(NC(=O)c2cccc(CNc3cccc(Cl)c3)c2)c(CC2CCCCC2)c1 [Compound 48b, 3-(4-(3-(((3-chlorophenyl)amino)methyl)benzamido)-3-(cyclohexylmethyl)benzamido)phenyl dihydrogen phosphate]
[1]
  Hill coefficient [n]: 2.3 ± 0.2
[2]
  inhibitory activity against PPM1A: no inhibitory activity
